# Compounds with a hit are over-represented: about 3% of the library has one in this group of screens.
# Kir21 inh – inhibitors of mouse Kir2.1 inward-rectifier potassium channel; HEK293-Kir2.1, FluxOR thallium flux fluorescence; stronger effect = lower value; B-score at 10 µM; Inward rectifier potassium channel 2 (Mus musculus), P35561; AID 1672, 2009; 0.85% of 310,000 active;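 active = fluorescence ratio B-score at or below minus 3 SD of library scores, with starting-brightness B-score within 2 SD, cut at about -4.2 in these data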;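 also: channel flux triggered by added potassium and thallium sulfate stimulus; B-score of peak minus minimum fluorescence over baseline after thallium stimulus; more negative B-score means stronger Kir2.1 block with less thallium influx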
# Target sequence (P35561 whole entry, looked up): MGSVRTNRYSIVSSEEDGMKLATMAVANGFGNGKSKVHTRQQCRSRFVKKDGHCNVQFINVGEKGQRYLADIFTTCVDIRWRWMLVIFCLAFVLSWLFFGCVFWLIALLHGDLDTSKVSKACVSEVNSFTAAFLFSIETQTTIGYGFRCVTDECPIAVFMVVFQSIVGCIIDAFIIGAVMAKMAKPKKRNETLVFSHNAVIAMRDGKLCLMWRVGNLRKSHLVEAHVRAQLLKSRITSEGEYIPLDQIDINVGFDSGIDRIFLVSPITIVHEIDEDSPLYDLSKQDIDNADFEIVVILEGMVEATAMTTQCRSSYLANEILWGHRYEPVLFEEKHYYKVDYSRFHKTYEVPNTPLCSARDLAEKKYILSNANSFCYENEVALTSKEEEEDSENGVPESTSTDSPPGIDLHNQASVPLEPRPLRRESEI
# TRPC6 act – mouse TRPC6 channel activators, primary screen, cell-based, HEK293, membrane potential dye; 0.13% of 310,000 active; Short transient receptor potential channel 6 (Mus musculus), Q61143; B-score at 10 µM; AID 2550, 2010; HEK293-TRPC6 membrane potential dye fluorescence; stronger effect = higher value;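 active = B-score of the integrated fluorescence ratio above library mean plus 3 SD, and starting fluorescence ratio within library mean plus 5 SD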;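 also: higher score means more depolarization so channel activation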
# TRPC6 inh – mouse TRPC6 channel inhibitors, primary screen, cell-based, HEK293, membrane potential dye | AID 2553, 2010 | B-score at 10 µM | ACh-evoked depolarization; stronger effect = lower value | Short transient receptor potential channel 6 (Mus musculus), Q61143 | 1.1% of 310,000 active;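 active = B-score under library mean minus 3 SD, initial fluorescence not abnormally high, positive integrated signal ratio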;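 also: B-score derived from integrated fluorescence ratio over the kinetic read; more negative B-score means stronger inhibition of depolarization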
# TRPC4 PAM – positive allosteric modulators of TRPC4, primary screen, cell-based, mouse TRPC4beta, HEK293 mu-opioid, Fluo-4 calcium. Short transient receptor potential channel 4 (Mus musculus), Q9QUQ5. DAMGO EC20, Fluo-4 Ca2+ flux; stronger effect = higher value. B-score at 10 µM. 0.42% of 310,000 active. AID 2227, 2009;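 active = B-score of calcium response area above 5 SD of library B-scores, with initial fluorescence ratio within 5 SD of library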;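 also: B-score of integrated fluorescence ratio over time as area under calcium response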
# TRPC4 block – inhibitors of mouse TRPC4 channel, primary screen, Fluo4 calcium, HEK293 TRPC4beta/mu-opioid cells | Short transient receptor potential channel 4 (Mus musculus), Q9QUQ5 | DAMGO-evoked Fluo4 calcium flux; stronger effect = lower value | B-score at 10 µM | 0.39% of 300,000 active | AID 2247, 2010;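 active = B-score over 3 SD under the library average, no early fluorescence shift, positive overall ratio signal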
#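 Assay system: HEK293 cells with stable TRPC4beta plus mu-opioid receptor expression. Dosing: single dose. Measured by: Fluo4 Ca2+ flux fluorescence. Also added: DAMGO in two steps, submaximal then maximal. Read-out: B score from integrated Fluo4 fluorescence ratio.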
# TRPC4 act – activators of mouse TRPC4 channel, primary screen, Fluo4 calcium, HEK293 TRPC4beta/mu-opioid cells; B-score at 10 µM; Fluo4 calcium fluorescence; stronger effect = higher value; AID 2237, 2010; Short transient receptor potential channel 4 (Mus musculus), Q9QUQ5; 0.49% of 310,000 active;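 active = B-score above 5 SD of library B-scores, and initial fluorescence ratio not above library mean plus 5 SD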;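 also: positive B-score marks a calcium rise read as TRPC4 activation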
#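 System: HEK293 cells stably co-expressing mouse TRPC4beta and mu-opioid receptor; Schedule: Fluo4 dye loading 45 min at room temperature, 110 s recording; Detection: Fluo4 fluorescence, kinetic; Evaluation: B-scored integrated calcium fluorescence ratio; Controls: buffer (low) and maximal DAMGO (high).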
# TRPC4 spec 2 – mouse TRPC4 off-target activity of TRPC6 inhibitors, second screen; shares compounds with TRPC6 inh; HEK293 TRPC4/MOR, membrane potential dye fluorescence; channel activated by saturating DAMGO dose; inhibition, % at 10 µM; 42% of 920 active;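 active = compounds whose fluorescence signal differed from control wells by over 3 SD, either direction, in both duplicate plates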
# TRPC4 spec – mouse TRPC4 modulation by TRPC6 hits, confirmation, selectivity assay for TRPC6 inhibitor project, cell-based, HEK293 TRPC4/mu-opioid, membrane potential dye; shares compounds with TRPC6 inh; membrane potential fluorescence; activity change, negative = inhibition, % at 10 µM; 61% of 920 active;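 active = rise or fall in signal beyond 3 SD of buffer-only wells in both replicate plates, either sign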;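 also: integrated kinetic ratio of fluorescence range over baseline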
# HEK293 MPD ctr 2-1 – nonspecific membrane potential effects, parental HEK293, confirmation, counter-screen for TRPC6 inhibitor project, cell-based, second counter screen | parental HEK293 membrane potential dye fluorescence; maximal acetylcholine challenge after compound addition | signal change vs control, % at 10 µM | shares compounds with TRPC6 inh | 31% of 920 active;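 active = membrane potential signal moving either way by over 3 SD of the maximum-effect control, in both duplicate plates, meaning non-specific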
# HEK293 MPD ctr-1 – membrane potential modulation in parental HEK293, confirmation, counter-screen for TRPC6 inhibitor project, cell-based; 60% of 920 active; parental HEK293 membrane potential dye fluorescence; shares compounds with TRPC6 inh; membrane potential signal change, % at 10 µM;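 active = membrane potential signal shifting up or down by more than 3 SD of buffer-only wells, on both duplicate plates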
# HEK293 MPD ctr-2 – parental HEK293 membrane potential modulation, confirmation, counter-screen for TRPC6 modulator project, cell-based | 51% of 2,400 active | membrane potential dye fluorescence | shares compounds with TRPC6 inh | membrane potential signal change, % at 10 µM | AID 488924, 2010;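 active = membrane potential signal moves up or down beyond 5 SD from buffer-only wells, on both duplicate plates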
# HEK293 MPD ctr 2-2 – parental HEK293 nonspecific activity of TRPC6 modulators, second screen; shares compounds with TRPC6 inh; 14% of 2,400 active; inhibition, % at 10 µM; membrane potential dye fluorescence; after compound, maximal acetylcholine stimulation;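 active = membrane potential signal drops by more than 5 SD from the mean control signal, in both duplicate plates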;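 also: plate controls were acetylcholine ECmax control wells for no effect and buffer only wells for full effect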
# TRPC4 ctr mod – TRPC4 modulation by TRPC6 hit compounds, confirmation, selectivity assay for TRPC6 modulator project, cell-based, HEK293 TRPC4/mu-opioid, membrane potential dye, mouse | 69% of 2,400 active | membrane potential fluorescence | shares compounds with TRPC6 inh | percent change from control (negative = decrease, positive = increase), % at 10 µM;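 active = membrane potential signal moved up or down beyond 5 SD of buffer control wells, in both duplicate plates, actives on both sides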;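 also: plate controls were assay buffer wells for no effect and DAMGO maximal-effect wells for full effect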
# TRPC4/MOR inh 2 – second check of whether TRPC6 modulators also affect mouse TRPC4; inhibition, % at 10 µM; shares compounds with TRPC6 inh; HEK293 TRPC4/mu-opioid, membrane potential dye fluorescence; stimulated with maximal-effect DAMGO; 55% of 2,400 active;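 active = drop in membrane potential signal beyond 5 SD of the control wells in both duplicate plates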;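 also: TRPC4 counter screen for TRPC6 hits run under conditions tuned for TRPC6 not TRPC4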
# TRPC6 block conf – mouse TRPC6 channel inhibitors, confirmation, HEK293 cells, membrane potential dye, duplicate; shares compounds with TRPC6 inh; ACh-evoked depolarization; inhibition, % at 10 µM; 43% of 3,300 active;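 active = fluorescence ratio falls more than 5 SD below the full-stimulation control mean, in both duplicate runs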;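 also: integrated fluorescence ratio of peak minus minimum over baseline after agonist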
# TRPC6 act confirm – mouse TRPC6 channel activators, confirmation, HEK293 cells, membrane potential dye, duplicate | shares compounds with TRPC6 inh | HEK293-TRPC6 membrane potential dye fluorescence, FDSS | activation, % at 10 µM | 11% of 2,800 active | AID 488961, 2010;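 active = ratio signal rise beyond 5 SD above unstimulated control wells' mean, seen in both duplicate runs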;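 also: plate controls were buffer EC0 wells for no effect and acetylcholine ECmax response for full effect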
# Starred values were filed as active, the others as inactive; i = inactive; nt = not tested or not shown; ! = a repeat was not active.
SMILES,Kir21 inh,TRPC6 act,TRPC6 inh,TRPC4 PAM,TRPC4 block,TRPC4 act,HEK293 MPD ctr-2,HEK293 MPD ctr 2-2,TRPC4 ctr mod,TRPC4/MOR inh 2,TRPC6 block conf,TRPC6 act confirm,others
CC1CCCN(C(=O)COC(=O)c2cc(-c3cccs3)nn2-c2ccccc2)C1 (stereo not drawn),0.46,i,-6.5*,i,i,i,113%*,i,18%*,i,50%*,nt,
Cc1ccc(-c2nc(NCCCO)c3ccccc3n2)cc1,-0.61,i,i,i,i,i,nt,nt,nt,nt,nt,nt,
COc1ccc(NC(=O)CN(C)C(=O)CSCc2ccc(C)cc2)cc1,-0.29,i,i,i,i,i,nt,nt,nt,nt,nt,nt,
Nc1c2ccccc2nc2ccccc12,0.95,i,-10*,i,i,i,nt,nt,nt,nt,66%*!,i,TRPC4 spec 2=43%*;TRPC4 spec=-37%*;HEK293 MPD ctr 2-1=32%*;HEK293 MPD ctr-1=-420%*
OC(C#CCN1CCCCCC1)(c1ccccc1)c1cccnc1 (stereo not drawn),-0.67,i,-7.3*,i,i,i,nt,nt,nt,nt,63%*,nt,TRPC4 spec 2=i;TRPC4 spec=3.4%*;HEK293 MPD ctr 2-1=8.5%*;HEK293 MPD ctr-1=4.8%*
Cc1ccc(N/C(N)=N/c2nc(C)cc(C)n2)cc1,-0.02,i,i,i,i,i,nt,nt,nt,nt,nt,nt,
CCn1cc(C(=O)O)c(=O)c2cc(F)c(N3CCN(C)CC3)cc21,-0.09,i,i,i,i,i,nt,nt,nt,nt,nt,nt,

# High-throughput results as filed in PubChem.
